# Measured values taken from ChEMBL document CHEMBL3352236, “Discovery and molecular modeling of novel 1-indolyl acetate--5-nitroimidazole targeting tubulin polymerization as antiproliferative agents” (Eur J Med Chem, 2014).
# Assays:
# A549 = assay: Antiproliferative activity against human A549 cells after 24 to 48 hrs by CKK8 assay; assay type: functional, cell-based
# Summary of the method: (§1)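 CCK-8 assay. 1–5 × 10³ cells per well grown at 37 °C for 12 h, then exposed to rising compound concentrations in 10% FBS for 24 or 48 h. CCK-8 dye added and incubated 1–2 h at 37 °C, […]. Percent inhibition or IC50 taken relative to DMSO-treated control wells.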
# HeLa = assay: Antiproliferative activity against human HeLa cells after 24 to 48 hrs by CKK8 assay; assay type: functional, cell-based; summary of the method: as §1
# U-251 = assay: Antiproliferative activity against human U251 cells after 24 to 48 hrs by CKK8 assay; assay type: functional, cell-based; summary of the method: as §1
# [1] = Cytotoxicity against human macrophages assessed as reduction in cell viability after 24 hrs by MTT assay; assay type: cell-based, Macrophage
# Summary of the method: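 Human macrophages at 5*10⁵ cells per well treated with a range of compound concentrations for 24 h at 37 °C, 5% CO₂. MTT (4 mg/mL) added and left 4 h, then centrifugation at 1200 rcf for 5 min and formazan dissolved in DMSO. Absorbance read at 570 nm. Triplicate wells, assay run three times, mean CC50 (50% viability loss) ± SD reported.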
# Tubulin = Tubulin (Bos taurus, UniProt Q6B856+Q862L2+Q862F3); assay: Inhibition of bovine brain tubulin preincubated for 20 mins by turbidimetry
SMILES,IC50 (A549) [µM],IC50 (HeLa) [µM],IC50 (U-251) [µM],CC50 at 24 h [1] [µM],IC50 (Tubulin) [µM]
COc1cccc(/C=C\c2ncc([N+](=O)[O-])n2CCOC(=O)c2c[nH]c3ccccc23)c1,4.09,4.01,2.76,89,67.7
O=C(OCCn1c([N+](=O)[O-])cnc1/C=C\c1ccccc1Br)c1c[nH]c2ccccc12,5.11,4.12,3.09,145,112.2
O=C(OCCn1c([N+](=O)[O-])cnc1/C=C\c1ccc([N+](=O)[O-])cc1)c1c[nH]c2ccccc12,2.01,1.79,2.03,200,6.9
O=C(OCCn1c([N+](=O)[O-])cnc1/C=C\c1ccc(Cl)cc1Cl)c1c[nH]c2ccccc12,2,1.05,0.87,287,2.4
O=C(OCCn1c([N+](=O)[O-])cnc1/C=C\c1cccc(Br)c1)c1c[nH]c2ccccc12,6.03,4.81,3.87,164,162
O=C(OCCn1c([N+](=O)[O-])cnc1/C=C/c1ccccc1Cl)c1c[nH]c2ccccc12,4.24,3.1,2.98,132,71.2
O=C(OCCn1c([N+](=O)[O-])cnc1/C=C\c1ccc(Br)cc1)c1c[nH]c2ccccc12,5.55,4.8,3.89,98,123.3
Cc1ccc(/C=C\c2ncc([N+](=O)[O-])n2CCOC(=O)c2c[nH]c3ccccc23)cc1,3.88,2.28,3.11,123,45.2
O=C(OCCn1c([N+](=O)[O-])cnc1/C=C\c1ccccc1[N+](=O)[O-])c1c[nH]c2ccccc12,2.12,1.24,1.11,109,6.3
COc1ccccc1/C=C\c1ncc([N+](=O)[O-])n1CCOC(=O)c1c[nH]c2ccccc12,3.11,3.23,4.09,77,21.4
Cc1cccc(/C=C\c2ncc([N+](=O)[O-])n2CCOC(=O)c2c[nH]c3ccccc23)c1,4.32,3.77,3.02,154,75.3
O=C(OCCn1c([N+](=O)[O-])cnc1/C=C\c1cccc([N+](=O)[O-])c1)c1c[nH]c2ccccc12,2.86,2.01,2.81,123,19.5
O=C(OCCn1c([N+](=O)[O-])cnc1/C=C\c1ccccc1)c1c[nH]c2ccccc12,8.43,13.6,16.9,105,204.1
COc1ccc(/C=C\c2cc(OC)c(OC)c(OC)c2)cc1O [COMBRETASTATIN A4],2.79,1.44,0.54,,
O=C(OCCn1c([N+](=O)[O-])cnc1/C=C\c1cccc2ccccc12)c1c[nH]c2ccccc12,7.02,10.1,12.8,158,186.5
O=C(OCCn1c([N+](=O)[O-])cnc1/C=C/c1cccc(Cl)c1)c1c[nH]c2ccccc12,5.02,4.21,4.08,156,103
O=C(OCCn1c([N+](=O)[O-])cnc1/C=C/c1ccc(Cl)cc1)c1c[nH]c2ccccc12,4.51,3.77,3.23,104,98.8
Cc1ccccc1/C=C\c1ncc([N+](=O)[O-])n1CCOC(=O)c1c[nH]c2ccccc12,4.02,4.43,2.79,202,67.2
COc1ccc(/C=C\c2ncc([N+](=O)[O-])n2CCOC(=O)c2c[nH]c3ccccc23)cc1,3.97,3.88,3.07,106,50.3
